# Assays:
# [1] = test system: Canis familiaris; test: Compound administered intravenously at a dose of 5 mg/kg was evaluated for salidiuretic activity measured as sodium ion excretion in Dog; assay type: ADME, organism-based, Canis lupus familiaris, Urine; parameters: dose 5 mg/kg, route intravenous; settings: in vivo, iv
# Summary of the method: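 Conditioned female mongrel dogs, postabsorptive, water-loaded (500 mL po) 1 h before sodium pentobarbital anesthesia (30 mg/kg iv). Bladder catheter; creatinine 4 g sc; phosphate–mannitol buffer pH 7.4 infused (3.0 mL/min) throughout. […] Urine Na+ measured; response scored 0–6.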
# [2] = test system: Canis familiaris; test: Oral diuretic activity was evaluated by measuring K+ excretion in dog at 2 mg/kg after ip administration ( 0 - 6 hr); assay type: ADME, organism-based, Canis lupus familiaris, Urine; parameters: route intraperitoneal, dose 2 mg/kg; settings: in vivo
# Summary of the method: (§1)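 Spontaneous urine was pooled with bladder urine collected by catheterization at 6 h. Volume was measured and Na+, K+ and Cl− were determined by standard methods. Values are geometric means.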
# [3] = species on record: Rattus norvegicus; test: Time taken for the decrease in arterial pressure was measured; assay type: functional, Artery
# [4] = test system: Rattus norvegicus; test: Maximum fall in mean arterial blood pressure was measured in SH rats when compound was administered at 40 mg/kg perorally; assay type: functional; settings: route oral
# [5] = test system: Rattus norvegicus; test: Oral diuretic activity was evaluated by measuring K+ excretion in Rat at 9 mg/kg after […] ( 0 - 5 hr); assay type: ADME, organism-based, Urine; parameters: dose 9 mg/kg; settings: in vivo
# Summary of the method: (§2)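 Female Charles-River rats (150–170 g) were kept overnight on a sugar diet with water ad libitum. Test substance was dissolved in DMF and diluted with water containing Tween 80 to a final 4% DMF vehicle, then given po in 5.0 mL. Rats were housed three per metabolism cage, and 0–5 h urine was assayed for Na⁺, K⁺ and Cl⁻ alongside concurrent placebo groups. Values are mequiv × 100 per cage, geometric means of three cages per dose.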
# [6] = test system: Rattus norvegicus; test: Oral diuretic activity was evaluated by measuring Na+ excretion in Rat at 9 mg/kg […] ( 0 - 5 hr); assay type: ADME, organism-based, Urine; parameters: dose 9 mg/kg
# Summary of the method: (§3)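 Female Charles-River rats (150–170 g) were kept overnight on a sugar diet with water ad libitum. Compound was dissolved in DMF, then diluted with water containing Tween 80 (3 drops/100 mL) to a final 4% DMF, and given po in 5.0 mL. Rats were housed three per metabolism cage. Urine from 0–5 h was analysed for Na+, K+ and Cl−, with concurrent placebo controls. Values are mequiv × 100 per cage, geometric mean of three cages per dose.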
# [7] = Evaluated for salidiuretic activity measured as sodium ion excretion in Rat, administered orally at a dose of 16.5 mg/kg; assay type: organism-based; parameters: dose 16.5 mg/kg; settings: Urine
# Summary of the method: (§4)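 Female Charles-River rats (150–170 g), overnight on sugar diet with water ad libitum. Compound dissolved in DMF, diluted with water containing Tween 80 (final 4% DMF), given po in 5.0 mL; concurrent vehicle placebo. Three rats per metabolism cage; 0–5 h urine analysed for Na+, K+, Cl-. Values: mequiv × 100 per cage, geometric means of three cages per dose; scored 0–6 by Na+.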
# [8] = test system: Rattus norvegicus; test: Oral diuretic activity was evaluated by measuring K+ excretion in Rat at 81 mg/kg […] ( 0 - 5 hr); assay type: ADME, organism-based, Urine; parameters: dose 81 mg/kg; summary of the method: as §2
# [9] = test system: Canis familiaris; test: Oral diuretic activity was evaluated by measuring K+ excretion in dog at 5 mg/kg after ip administration ( 0 - 6 hr); assay type: ADME, organism-based, Canis lupus familiaris, Urine; parameters: dose 5 mg/kg, route intraperitoneal; settings: in vivo; summary of the method: as §1
# [10] = test system: Rattus norvegicus; test: Oral diuretic activity was evaluated by measuring K+ excretion in Rat at 27 mg/kg after po administration ( 0 - 5 hr); settings: in vivo
# [11] = test system: Canis familiaris; test: Oral diuretic activity was evaluated by measuring Na+ excretion in dog at 1 mg/kg after ip administration ( 0 - 6 hr); assay type: ADME, organism-based, Canis lupus familiaris, Urine; parameters: dose 1 mg/kg, route intraperitoneal; settings: in vivo; summary of the method: as §1
# [12] = Compound administered orally at a dose of 5 mg/kg was evaluated for salidiuretic activity measured as sodium ion excretion in Rat; assay type: organism-based; parameters: dose 5 mg/kg; settings: Urine; summary of the method: as §4
# [13] = test system: Rattus norvegicus; test: Oral diuretic activity was evaluated by measuring Cl- excretion in Rat at 81 mg/kg after po administration ( 0 - 5 hr); settings: in vivo
# [14] = test system: Rattus norvegicus; test: Oral diuretic activity was evaluated by measuring K+ excretion in Rat at 3 mg/kg […] ( 0 - 5 hr); assay type: ADME, organism-based, Urine; parameters: dose 3 mg/kg; summary of the method: as §2
# [15] = test system: Canis familiaris; test: Oral diuretic activity was evaluated by measuring K+ excretion in dog at 1 mg/kg after […] ( 0 - 6 hr); assay type: ADME, organism-based, Canis lupus familiaris, Urine; parameters: dose 1 mg/kg; settings: in vivo; summary of the method: as §1
# [16] = test system: Rattus norvegicus; test: Oral diuretic activity was evaluated by measuring Cl- excretion in Rat at 3 mg/kg after […] ( 0 - 5 hr); assay type: ADME, organism-based, Urine; parameters: dose 3 mg/kg, route intraperitoneal; settings: in vivo
# [17] = test system: Canis familiaris; test: Oral diuretic activity was evaluated by measuring Cl- excretion in dog at 5 mg/kg after […] ( 0 - 6 hr); assay type: ADME, organism-based, Canis lupus familiaris, Urine; parameters: dose 5 mg/kg, route intraperitoneal; settings: in vivo
# [18] = test system: Canis familiaris; test: Oral diuretic activity was evaluated by measuring Na+ excretion in dog at 2 mg/kg after […] ( 0 - 6 hr); assay type: ADME, organism-based, Canis lupus familiaris, Urine; parameters: dose 2 mg/kg; settings: in vivo
# Summary of the method: (§5)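 Dogs; spontaneous urine was pooled with bladder urine drained by catheter at the end of 6 h. Urine volume was measured, and aliquots were assayed for Na+, K+ and Cl− by standard methods. Values are geometric means, expressed as mequiv over 0–6 h.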
# [19] = test system: Rattus norvegicus; test: Oral diuretic activity was evaluated by measuring Cl- excretion in Rat at 27 mg/kg after […] ( 0 - 5 hr); assay type: ADME, organism-based, Urine; parameters: dose 27 mg/kg, route intraperitoneal; settings: in vivo
# [20] = test system: Rattus norvegicus; test: Maximum fall in mean arterial blood pressure was measured in SH rats when compound was administered at 20 mg/kg perorally; assay type: functional; settings: route oral
# [21] = test system: Canis familiaris; test: Oral diuretic activity was evaluated by measuring Cl- excretion in dog at 2 mg/kg after […] ( 0 - 6 hr); assay type: ADME, organism-based, Canis lupus familiaris, Urine; parameters: dose 2 mg/kg, route intraperitoneal; settings: in vivo
# [22] = test system: Rattus norvegicus; test: Evaluated for salidiuretic activity measured as sodium ion excretion in Rat, administered orally at a dose of 50 mg/kg; assay type: functional, Urine; parameters: unit not given beside the values; settings: route oral; summary of the method: as §4
# [23] = test system: Canis familiaris; test: Oral diuretic activity was evaluated by measuring Cl- excretion in dog at 1 mg/kg after […] ( 0 - 6 hr); assay type: ADME, organism-based, Canis lupus familiaris, Urine; parameters: dose 1 mg/kg, route intraperitoneal; settings: in vivo
# [24] = test system: Rattus norvegicus; test: Oral diuretic activity was evaluated by measuring Na+ excretion in Rat at 27 mg/kg […] ( 0 - 5 hr); assay type: ADME, organism-based, Urine; parameters: dose 27 mg/kg; summary of the method: as §3
# [25] = test system: Rattus norvegicus; test: Oral diuretic activity was evaluated by measuring Cl- excretion in Rat at 9 mg/kg […] ( 0 - 5 hr); assay type: ADME, organism-based, Urine; parameters: dose 9 mg/kg; settings: in vivo; summary of the method: as §2
# [26] = test system: Rattus norvegicus; test: Oral diuretic activity was evaluated by measuring Na+ excretion in Rat at 3 mg/kg […] ( 0 - 5 hr); assay type: ADME, organism-based, Urine; parameters: dose 3 mg/kg; summary of the method: as §3
# [27] = test system: Rattus norvegicus; test: Compound administered orally at a dose of 1 mg/kg was evaluated for salidiuretic activity measured as sodium ion excretion in Rat; settings: in vivo, po
# [28] = test system: Canis familiaris; test: Oral diuretic activity was evaluated by measuring Na+ excretion in dog at 5 mg/kg after […] ( 0 - 6 hr); assay type: ADME, organism-based, Canis lupus familiaris, Urine; parameters: dose 5 mg/kg; settings: in vivo; summary of the method: as §5
smiles,measurement,setting,value
CC(C)(C)c1cc(Cl)c(O)c(CN)c1.Cl,Diuretic activity,[1],> 900
same,Diuretic activity,[2],9.13
same,Duration,[3],24 h
same,MAP,[4],35 mmHg
same,Diuretic activity,[5],0.71
same,Diuretic activity,[6],2.68
same,Diuretic activity,[7],4.2
same,Diuretic activity,[8],0.9
same,Diuretic activity,[9],10.38
same,Diuretic activity,[10],0.94
same,Diuretic activity,[11],28.38
same,Diuretic activity,[12],3.6
same,Diuretic activity,[13],4.87
same,Diuretic activity,[14],0.52
same,Diuretic activity,[15],6.5
same,Diuretic activity,[16],2.4
same,Diuretic activity,[17],54.25
same,Diuretic activity,[18],40.38
same,Diuretic activity,[19],4.31
same,MAP,[20],9 mmHg
same,Diuretic activity,[21],51.63
same,Diuretic activity,[22],3.9
same,Diuretic activity,[23],38.25
same,Diuretic activity,[24],3.16
same,Diuretic activity,[25],3.7
same,Diuretic activity,[26],1.75
same,Diuretic activity,[27],2.1
same,Diuretic activity,[28],43.13
